The list is not random: actives were taken first. Their share in the collection is about 2.6%.
b-catenin transl = alters nuclear translocation of beta-catenin in HeLa cells | immunofluorescence imaging | nuclear translocation activity, % at 5 µM | 190,000 compounds, 0.3% hits | AID 1665;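 active = nuclear translocation activity above 50% at 5 µM, with a well cell count of 50 or more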;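 note: per-cell ratio of nuclear to cytoplasmic median beta-catenin stain intensity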
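Signal – beta-catenin immunofluorescence imaging with DAPI · Test system – human HeLa cell line · Dosing – 5 µM primary single dose, 0.1% DMSO, 0.02–20 µM confirmation series · Measure – % activation, nuclear-to-cytoplasmic median beta-catenin signal ratio per cell · Incubation – 24 h compound exposure at 37°C, 5% CO2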
NPY Y1 blocker = NPY-Y1 (human) receptor antagonism; P25929; HEK293-CNG Y1 cells, membrane potential fluorescence; NPY at EC95, then isoproterenol; inhibition, % at 3.6 µM; 200,000 compounds, 1% hits; AID 1040;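 active = inhibition above the campaign mean inhibition of all tested compounds plus 3 SD, cut at about 20% in these data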
Target sequence (P25929 whole entry, looked up): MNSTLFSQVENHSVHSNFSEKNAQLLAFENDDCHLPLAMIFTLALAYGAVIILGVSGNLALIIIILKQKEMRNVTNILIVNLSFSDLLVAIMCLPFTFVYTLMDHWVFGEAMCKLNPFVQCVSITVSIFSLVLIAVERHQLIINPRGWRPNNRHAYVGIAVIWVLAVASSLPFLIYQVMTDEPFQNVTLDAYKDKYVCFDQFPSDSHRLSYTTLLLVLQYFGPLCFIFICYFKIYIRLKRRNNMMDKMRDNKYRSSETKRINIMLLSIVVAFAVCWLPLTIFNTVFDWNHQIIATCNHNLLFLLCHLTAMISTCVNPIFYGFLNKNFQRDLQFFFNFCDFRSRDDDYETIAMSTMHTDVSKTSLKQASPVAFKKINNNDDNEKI
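Material: HEK293 Y1/CNG channel cell line; also added: NPY (25 nM), isoproterenol (1 µM), Ro 20-1724 (25 µM); doses: one concentration, 3.6 µM, in 0.4% DMSO; schedule: compound incubation 1 h at room temperature, readout 45 min post-stimulation; technique: membrane potential fluorescence; measure: fluorescence ratio normalized to % inhibition between controls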
MT stabilizer = stabilizes microtubules in HeLa cells; HeLa tubulin immunostaining HCS, 24 h; share of cells brighter than vehicle mean+2SD; % tubulin-high responders, % at 10 µM; 200,000 compounds, 0.83% hits; AID 2205;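 active = plate Z-score above 3 for both tubulin-high and condensed-nucleus cell shares, with cell loss under 80%, at 10 µM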;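 note: anti alpha tubulin signal scored within the nucleus-defined area of each cell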
NPY-Y1 PAM-ag = potentiators or agonists of human neuropeptide Y receptor Y1 | P25929 | NPY-Y1 expressing cells, potentiator/agonist activation | activation, % at 3.6 µM | 220,000 compounds, 0.37% hits | AID 1304; in the data active = activation above about 33%, passing the limit was not always enough;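 note: cells stimulated with NPY at EC10 then isoproterenol at EC100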
NPY Y2 blocker = blocks the human neuropeptide Y Y2 receptor | NPY-Y2 expressing cells, antagonist mode | AID 793 | inhibition, % at 2.7 µM | 140,000 compounds, 0.99% hits | P49146
NPY-Y2 PAM-ag = potentiates or activates human NPY-Y2 receptor | P49146 | 220,000 compounds, 0.45% hits | cells expressing NPY-Y2, potentiator/agonist read-out | activation, % at 3.6 µM; in the data active = activation above about 27%;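 note: cells stimulated with NPY near EC25 plus isoproterenol at EC100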
NPY1 antag conf = confirmation of human neuropeptide Y receptor Y1 antagonists; shares compounds with NPY Y1 blocker; HEK293-CNG NPY-Y1, membrane potential fluorescence, cAMP; NPY challenge against isoproterenol-raised cAMP; inhibition, % at 3.6 µM; 1,200 compounds, 21% hits; AID 1254; in the data active = inhibition above about 20%
NPY2 antag ctr = human NPY-Y2 antagonism in NPY-Y1 counter-screen; shares compounds with NPY Y1 blocker; inhibition, % at 3.6 µM; 1,200 compounds, 28% hits; AID 1255; HEK293 NPY-Y2 CNG membrane potential fluorescence; cells given NPY, then isoproterenol
Large screens that a line does not name were inactive (follow-up assays come after a bar, where shown). Cut-off read from the data, not from the text of the source, unless noted: active = inhibition above about 17%; inactive = the rest.

COc1cccc(CNC(=O)C(c2ccc(Cl)cc2)C(C)C)c1 (centres undefined)	NPY Y1 blocker 21 (no result: b-catenin transl) | NPY1 antag conf inactive | NPY2 antag ctr inactive
O=C(CNc1cccc(S(=O)(=O)N2CCOCC2)c1)N1CCc2ccccc21	none (no result: NPY Y1 blocker, MT stabilizer, NPY Y2 blocker)
O=P(c1ccccc1)(c1ccccc1)c1nc(-c2ccc(Cl)cc2)oc1N1CCOCC1	none (no result: NPY Y2 blocker)
Cc1nc2c(C(=O)N3CCN(c4ccccn4)CC3)cnn2c(C)c1Cc1cccc(Cl)c1	NPY Y1 blocker 31 | NPY1 antag conf inactive | NPY2 antag ctr inactive
CN(Cc1nccn1C)C(=O)c1cc(COc2ccc3ncccc3c2)on1	none (no result: NPY Y2 blocker)
CCOc1cc(C2C3=C(CC(C)(C)CC3=O)Nc3n[nH]c(C)c32)ccc1O (centres undefined)	NPY Y1 blocker 42 (no result: NPY Y2 blocker) | NPY1 antag conf 26 | NPY2 antag ctr 40
CC(=O)Nc1ccc2c3c(cccc13)CC2	none (no result: b-catenin transl)
CCOC(=O)Nc1nc(-c2ccccc2)c(C(=O)c2ccccc2)s1	NPY Y1 blocker 36 (no result: b-catenin transl) | NPY1 antag conf inactive | NPY2 antag ctr 21
O=C(NC1CCCCC1)C(c1ccc2ncccc2c1)N(Cc1ccccc1)C(=O)c1ccc2c(c1)OCCO2 (centres undefined)	none
OCCC1CN(Cc2cnc(-c3cccc4ccccc34)nc2)CCN1C1CCCCC1 (centres undefined)	none (no result: NPY Y2 blocker)
Cc1nc(C(=O)N/N=C/c2[nH]ncc2Br)cs1	none (no result: NPY Y1 blocker, MT stabilizer, NPY Y2 blocker)
COc1ccc(-c2nc(CN3CCN(c4cc(C)nc(C)c4)CC3)c(C)o2)c2ccccc12	NPY Y1 blocker 23 (no result: NPY Y2 blocker) | NPY1 antag conf inactive | NPY2 antag ctr 29
O=C(O)CSc1nc(-c2ccccc2)nc2c1oc1ccccc12	NPY Y1 blocker 23 | NPY1 antag conf inactive | NPY2 antag ctr inactive
O=C(CN1CCN(c2ncc(C(F)(F)F)cc2Cl)CC1)N1CCN(c2ncc(C(F)(F)F)cc2Cl)CC1	none (no result: b-catenin transl)
CC(=O)c1c(C)[nH]c(C(=O)CN2C(=O)NC(CCc3ccccc3)C2=O)c1C (centres undefined)	none (no result: NPY Y1 blocker, MT stabilizer, NPY Y2 blocker)
CN(c1cccc(NC(=O)c2ccc(N(C)S(=O)(=O)c3ccccc3)cc2)c1)S(C)(=O)=O	NPY Y1 blocker 41 (no result: NPY Y2 blocker) | NPY1 antag conf inactive | NPY2 antag ctr inactive
COc1ccc(C(=O)CSc2ccc(-c3ccc(C)cc3)nn2)cc1	NPY Y1 blocker 25 | NPY1 antag conf inactive | NPY2 antag ctr inactive
CCN(CC)CCN(C(=O)Cn1nnc(-c2ccc(C)o2)n1)C(C(=O)NC(C)(C)C)c1cccs1 (centres undefined)	NPY Y1 blocker 45 (no result: NPY Y2 blocker) | NPY1 antag conf 21 | NPY2 antag ctr 34
COc1ccc(NC(=O)c2ccsc2NC(C)=O)cc1	none (no result: NPY Y2 blocker)
CN(c1cccc(NC(=O)c2ccc(C(C)(C)C)cc2)c1)S(C)(=O)=O	none (no result: NPY Y2 blocker)
O=S(=O)(Nc1nc2ccccc2s1)c1ccc(Cl)nc1	none (no result: NPY Y1 blocker, MT stabilizer, NPY Y2 blocker)
CCCOc1ccc(Cn2c(=O)oc3ccc(C)cc32)cc1OC	NPY Y1 blocker 32 | NPY1 antag conf inactive | NPY2 antag ctr inactive
CC(C)CC(=O)NS(=O)(=O)c1ccc(NS(C)(=O)=O)cc1	none (no result: NPY Y2 blocker)
c1cncc(-c2ccnc3ncnn23)c1	none
Cc1cccc(N2CCN(Cc3nc(-c4cccc(Oc5ccccc5)c4)oc3C)CC2)n1	none (no result: NPY Y2 blocker)
Cc1c(Cl)cnc(NC(=O)COC(=O)Cc2coc3ccc4ccccc4c23)c1Cl	NPY Y1 blocker 23 | NPY1 antag conf inactive | NPY2 antag ctr inactive
CC1(C)Cc2nc3scc(NC(=O)c4ccccc4)c3cc2CO1	none (no result: NPY Y1 blocker, MT stabilizer, NPY Y2 blocker)
COCCN(Cc1ccccc1)C(=O)c1c(C)nn(-c2ccccc2)c1C	none (no result: NPY Y2 blocker)
CO/C=C\C=C/c1nnn(-c2ccc(Cl)cc2)n1	none
FC(F)(F)c1cc(-c2ccco2)nc(-n2nc(C(F)(F)F)cc2C2CC2)n1	NPY Y1 blocker 21 | NPY1 antag conf inactive | NPY2 antag ctr inactive
CC(Sc1c[nH]c2ccccc12)C(=O)O (centres undefined)	NPY Y1 blocker 28 (no result: b-catenin transl) | NPY1 antag conf inactive | NPY2 antag ctr inactive
COC(=O)C1=CN(CCOC23CC4CC(CC(C4)C2)C3)C=C(C(=O)OC)C1c1ccsc1	NPY Y1 blocker 31 (no result: NPY Y2 blocker) | NPY1 antag conf 41 | NPY2 antag ctr 24
COc1ccccc1NC(=O)CC(=O)CSc1nnc(-c2ccc(C)cc2)n1-c1ccccc1	none
Cc1cc(O)c(C2=Nc3ccccc3SC(c3ccc(Cl)cc3)C2)c(=O)o1 (centres undefined)	none
CCN(CC)CCCN(C(=O)Cn1nnc(-c2ccc(OC)c(OC)c2)n1)C(C(=O)NC(C)(C)C)c1ccc(F)cc1 (centres undefined)	NPY Y1 blocker 32 (no result: NPY Y2 blocker) | NPY1 antag conf 21 | NPY2 antag ctr 39
CCCCNC(=O)CN1C(=O)NC2(CCCc3ccccc32)C1=O (centres undefined)	NPY Y1 blocker 25 | NPY1 antag conf inactive | NPY2 antag ctr inactive
CC(C)=CCCC(C)CN1CCC(N2CCC(C(=O)NC(C)C)CC2)CC1 (centres undefined)	none (no result: NPY Y2 blocker)
O=S(=O)(c1ccc(Cl)cc1)N1CCC(n2cnc3cc(C(F)(F)F)ccc32)CC1	none (no result: b-catenin transl)
CCCc1cc(C(=O)OC)c(NC(=O)c2cc(C)on2)s1	NPY Y1 blocker 20 | NPY1 antag conf inactive | NPY2 antag ctr inactive
CC(C)c1ccc(NC(=O)c2csnn2)cc1	none
Cc1nc(-c2ccc(NC(=O)c3ccccc3C)cc2)cs1	none (no result: NPY Y2 blocker)
COc1cccc(CN(C(=O)Cc2c[nH]c3ccccc23)C(C(=O)NC2CCCCC2)c2ccc(C)o2)c1 (centres undefined)	NPY Y1 blocker 23 (no result: b-catenin transl) | NPY1 antag conf inactive | NPY2 antag ctr inactive
CCOC(=O)C1=C(c2ccccc2)NC(SCC(=O)Nc2cccc(C)c2)=C(C#N)C1c1ccco1 (centres undefined)	none
Cc1cc2ncn(-c3ncnc4scc(-c5ccccc5)c34)c2cc1C	NPY Y1 blocker 31 | NPY1 antag conf inactive | NPY2 antag ctr inactive
CC(C)NC(=S)Nc1ccc(S(=O)(=O)Nc2ncccn2)cc1	none
CCN(CC(=O)Nc1ccccc1OC)C(=O)COc1ccc2ccccc2c1	NPY Y1 blocker 24 | NPY1 antag conf inactive | NPY2 antag ctr inactive
CCCn1nc(NS(C)(=O)=O)c2cc3cccc(C)c3nc21	NPY Y1 blocker 27 | NPY1 antag conf inactive | NPY2 antag ctr inactive
O=C(O)CCc1ccc(-c2ccc(Br)cc2)o1	NPY Y1 blocker 23 | NPY1 antag conf inactive | NPY2 antag ctr inactive
CC1CCCC(NC(=O)COC(=O)c2sc3ccccc3c2Cl)C1C (centres undefined)	none
CCOC(=O)c1cnc2ccc(OC)cc2c1Nc1ccc2c(c1)OCCO2	NPY Y1 blocker 39 | NPY1 antag conf inactive | NPY2 antag ctr inactive

Source: PubChem
